Results: ChEMBL document CHEMBL3593164, “Rational Design and Synthesis of Thioridazine Analogues as Enhancers of the Antituberculosis Therapy” (J Med Chem, 2015)

Key:
[1] = system: Mycobacterium tuberculosis; experiment: Inhibition of multidrug resistance efflux pump in Mycobacterium tuberculosis H37Rv assessed as reduction in rifampin MIC at 4 ug/ml after 7 days by two-dimensional broth microdilution checkerboard assay
In short: (§1)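 M. tuberculosis H37Rv two-dimensional broth microdilution checkerboard. MICs of INH, RIF, AMK, OFX or EtBr were determined without and with graded sub-inhibitory compound concentrations, starting at ½ MIC. Where MIC was undeterminable, the highest concentration still permitting growth was taken as ½ MIC. FIC = MIC of antibacterial in combination / MIC alone. FIC ≤0.25 was scored as synergism and ≥2 as antagonism.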

[2] = system: Mycobacterium tuberculosis; experiment: Inhibition of multidrug resistance efflux pump in Mycobacterium tuberculosis H37Rv assessed as reduction in ethidium bromide MIC at 32 ug/ml after 7 days by two-dimensional broth microdilution checkerboard assay; in short: as §1
[3] = system: Mycobacterium tuberculosis; experiment: Inhibition of multidrug resistance efflux pump in Mycobacterium tuberculosis H37Rv assessed as reduction in ethidium bromide MIC at 128 ug/ml after 7 days by two-dimensional broth microdilution checkerboard assay
[4] = system: Mycobacterium tuberculosis; experiment: Inhibition of multidrug resistance efflux pump in Mycobacterium tuberculosis H37Rv assessed as reduction in ofloxacin MIC at 128 ug/ml after 7 days by two-dimensional broth microdilution checkerboard assay
[5] = system: Mycobacterium tuberculosis; experiment: Inhibition of multidrug resistance efflux pump in Mycobacterium tuberculosis H37Rv assessed as ethidium bromide MIC at 1.88 ug/ml after 7 days by two-dimensional broth microdilution checkerboard assay; settings: 168 h
In short: (§2)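 M. tuberculosis H37Rv ATCC27294. MICs of INH, RIF, AMK, OFX and EtBr were determined alone and with sub-inhibitory concentrations of test compound by two-dimensional broth microdilution checkerboard. Where a compound's MIC was not determinable, the highest concentration still allowing growth was taken as ½ MIC. FIC = MIC in combination / MIC alone. FIC ≤0.25 was scored as synergism and ≥2 as antagonism.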

[6] = system: Mycobacterium tuberculosis; experiment: Inhibition of multidrug resistance efflux pump in Mycobacterium tuberculosis H37Rv assessed as amikacin MIC at 1.88 ug/ml after 7 days by two-dimensional broth microdilution checkerboard assay; settings: 168 h; in short: as §2
[7] = system: Mycobacterium tuberculosis; experiment: Inhibition of multidrug resistance efflux pump in Mycobacterium tuberculosis H37Rv assessed as isoniazid MIC at 0.23 ug/ml after 7 days by two-dimensional broth microdilution checkerboard assay; settings: 168 h; in short: as §2
[8] = system: Mycobacterium tuberculosis; experiment: Inhibition of multidrug resistance efflux pump in Mycobacterium tuberculosis H37Rv assessed as reduction in rifampin MIC at 7.5 ug/ml after 7 days by two-dimensional broth microdilution checkerboard assay; in short: as §1
[9] = system: Mycobacterium tuberculosis; experiment: Inhibition of multidrug resistance efflux pump in Mycobacterium tuberculosis H37Rv assessed as ethidium bromide MIC at 0.47 ug/ml after 7 days by two-dimensional broth microdilution checkerboard assay; settings: 168 h; in short: as §2
[10] = system: Mycobacterium tuberculosis; experiment: Inhibition of multidrug resistance efflux pump in Mycobacterium tuberculosis H37Rv assessed as reduction in ofloxacin MIC at 7.5 ug/ml after 7 days by two-dimensional broth microdilution checkerboard assay; in short: as §1
[11] = system: Mycobacterium tuberculosis; experiment: Inhibition of multidrug resistance efflux pump in Mycobacterium tuberculosis H37Rv assessed as reduction in isoniazid MIC at 7.5 ug/ml after 7 days by two-dimensional broth microdilution checkerboard assay; in short: as §1
[12] = system: Mycobacterium tuberculosis; experiment: Inhibition of multidrug resistance efflux pump in Mycobacterium tuberculosis H37Rv assessed as rifampin MIC at 0.12 ug/ml after 7 days by two-dimensional broth microdilution checkerboard assay; settings: 168 h; in short: as §2
[13] = system: Mycobacterium tuberculosis; experiment: Inhibition of multidrug resistance efflux pump in Mycobacterium tuberculosis H37Rv assessed as isoniazid MIC at 0.94 ug/ml after 7 days by two-dimensional broth microdilution checkerboard assay; settings: 168 h; in short: as §2
[14] = system: Mycobacterium tuberculosis; experiment: Inhibition of multidrug resistance efflux pump in Mycobacterium tuberculosis H37Rv assessed as ofloxacin MIC at 0.12 ug/ml after 7 days by two-dimensional broth microdilution checkerboard assay; settings: 168 h; in short: as §2
[15] = system: Mycobacterium tuberculosis; experiment: Inhibition of multidrug resistance efflux pump in Mycobacterium tuberculosis H37Rv assessed as rifampin MIC at 7.5 ug/ml after 7 days by two-dimensional broth microdilution checkerboard assay; settings: 168 h; in short: as §1

With `COc1ccc(N(CCC2CCCCN2C)C(C)C)cc1OC` (racemic) the “fold change (FC)” value [1] was 4.

`CN1CCCCC1CCn1c2ccccc2c2ccccc21` (racemic) was tested, and the “fold change (FC)” value [2] was 4.

In the case of `CN1CCCCC1CCn1ccc2ccc(Br)cc21` (racemic), the “fold change (FC)” value [3] is reported as >164 and the “fold change (FC)” value [4] is reported as >128.

In the case of `CSc1ccc2c(c1)N(CCC1CCCCN1C)c1ccccc1S2` (stereo not given) [THIORIDAZINE], the MIC [5] is reported as 6.25 µg/mL, the MIC [6] is reported as 1 µg/mL and the MIC [7] is reported as 0.1 µg/mL. The “fold change (FC)” value [8] was >64, the MIC [9] was 6.25 µg/mL and the “fold change (FC)” value [10] was >128. The “fold change (FC)” value [11] was >128, the MIC [12] was 1 µg/mL and the MIC [13] was 0.1 µg/mL. For the same compound, the MIC [14] was 1 µg/mL and the MIC [15] was < 0.0156 µg/mL.
